Here are results for five molecules from ChEMBL document CHEMBL1125234, “Novel pyrrolo[2,3-d]pyrimidine antifolates: synthesis and antitumor activities” (J Med Chem, 1991).

Values after ≈ are worked out from the molar mass of the structure shown.

Assay [1] is described as follows: In vitro growth inhibitory activity against KB human epidermoid carcinoma cells. Type of assay: functional. In short, it runs like this: (§1)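 Cells seeded at 1 × 10^4 cells/mL in 96-well plates, MEM with 10% fetal calf serum, 37 °C, 5% CO₂, 24 h. Antifolate added in 10% MEM at final 0.15-80 ng/mL, then culture continued 72 h at 37 °C. Cell number estimated by MTT; IC50 taken as concentration giving 50% growth inhibition. Means ± SE of three experiments.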

For the next assay, the system named is A549. Description: In vitro growth inhibitory activity against A549 human nonsmall cell lung carcinoma cells. Type of assay: functional, cell-based. In short, it runs like this: as §1

What is called IC50 is the point on the concentration scale where inhibition reaches its midpoint. The low end stands for greater potency in that assay, the high end for weaker potency in that assay. Turning to `CC(CCc1c[nH]c2nc(N)nc(N)c12)c1ccc(C(=O)N[C@H](CCC(=O)O)C(=O)O)cc1` (stereo not given in full), the figures for the IC50 (in assay [1]; in the assay on A549) were 0.59 ng/mL (≈ 1.3 nM) and 2.3 ng/mL (≈ 5.06 nM), respectively.
Taken in the same sequence, the figures for `Nc1nc(N)c2c(n1)NCC2CCCc1ccc(C(=O)N[C@H](CCC(=O)O)C(=O)O)cc1` (stereo not given in full) were 0.49 ng/mL (≈ 1.11 nM) and 4.9 ng/mL (≈ 11.1 nM).
Regarding `CC(CCC1CNc2nc(N)nc(N)c21)c1ccc(C(=O)N[C@H](CCC(=O)O)C(=O)O)cc1` (stereo not given in full), the IC50 stood at 0.3 ng/mL (≈ 0.657 nM) in assay [1] and 1.6 ng/mL (≈ 3.5 nM) with A549.
The corresponding values for `Nc1nc(N)c2c(CCCc3ccc(C(=O)N[C@H](CCC(=O)O)C(=O)O)cc3)c[nH]c2n1` are 0.27 ng/mL (≈ 0.613 nM) and 4.5 ng/mL (≈ 10.2 nM).
Taken in the same sequence, the figures for `CN(Cc1cnc2nc(N)nc(N)c2n1)c1ccc(C(=O)N[C@@H](CCC(=O)O)C(=O)O)cc1` [METHOTREXATE] were 5.02 ng/mL (≈ 11 nM) and 35 ng/mL (≈ 77 nM).
